# Tests used:
# [1] = biological target: T1, Amine oxidase [flavin-containing] A (Rattus norvegicus, UniProt P21396); assay: Inhibition of MAO-A in Sprague-Dawley rat brain mitochondrial suspension using kynuramine as substrate incubated for 5 mins prior to substrate addition measured for 5 mins by spectrophotometry
# T1 sequence (P21396 whole entry): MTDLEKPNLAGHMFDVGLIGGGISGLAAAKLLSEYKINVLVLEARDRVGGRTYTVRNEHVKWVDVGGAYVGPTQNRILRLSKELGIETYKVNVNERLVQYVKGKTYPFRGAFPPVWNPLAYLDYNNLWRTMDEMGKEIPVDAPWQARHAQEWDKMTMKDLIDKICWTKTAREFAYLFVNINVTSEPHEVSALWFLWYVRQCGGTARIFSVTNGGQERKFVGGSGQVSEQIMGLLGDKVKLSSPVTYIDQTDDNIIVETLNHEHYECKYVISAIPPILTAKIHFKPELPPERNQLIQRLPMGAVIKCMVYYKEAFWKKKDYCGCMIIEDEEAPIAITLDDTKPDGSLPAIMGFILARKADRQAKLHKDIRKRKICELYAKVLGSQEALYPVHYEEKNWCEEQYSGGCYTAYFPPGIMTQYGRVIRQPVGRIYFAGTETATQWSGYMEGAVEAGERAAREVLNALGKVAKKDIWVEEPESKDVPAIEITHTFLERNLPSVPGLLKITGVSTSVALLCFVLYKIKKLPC
# [2] = biological target: T2, Amine oxidase [flavin-containing] B (Rattus norvegicus, UniProt P19643); assay: Inhibition of MAO-B in Sprague-Dawley rat brain mitochondrial suspension using kynuramine as substrate incubated for 5 mins prior to substrate addition measured for 5 mins by spectrophotometry
# T2 sequence (P19643 whole entry): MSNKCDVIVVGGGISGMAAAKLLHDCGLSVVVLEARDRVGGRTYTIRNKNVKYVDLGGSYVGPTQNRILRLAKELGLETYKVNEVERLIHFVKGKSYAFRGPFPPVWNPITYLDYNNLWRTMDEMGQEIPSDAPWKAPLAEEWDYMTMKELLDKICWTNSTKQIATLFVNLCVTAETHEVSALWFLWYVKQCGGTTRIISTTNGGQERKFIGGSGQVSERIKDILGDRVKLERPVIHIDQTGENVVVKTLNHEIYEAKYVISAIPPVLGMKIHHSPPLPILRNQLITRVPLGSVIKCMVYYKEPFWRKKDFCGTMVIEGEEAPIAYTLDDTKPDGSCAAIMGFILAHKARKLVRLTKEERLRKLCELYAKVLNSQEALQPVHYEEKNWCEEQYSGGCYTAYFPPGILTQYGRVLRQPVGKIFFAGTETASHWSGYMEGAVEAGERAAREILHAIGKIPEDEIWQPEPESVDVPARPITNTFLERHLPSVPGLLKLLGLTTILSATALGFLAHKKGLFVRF
# Method in brief: (§1)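 Crude brain mitochondria from male Sprague-Dawley rats (200–250 g), used at 1 mg/mL. Isoforms separated with clorgyline or (−)-L-deprenyl, both irreversible at 250 nM. 5 min preincubation with compound, final DMSO 5% (v/v). Kynuramine then added at 60 μM (KM), and 4-hydroxyquinoline formation was followed at 314 nm for 5 min. IC50 by nonlinear regression of inhibition vs −log concentration, or % inhibition at 10 or 20 μM. Mean of 2–3 independent experiments.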
# [3] = biological target: T2, Amine oxidase [flavin-containing] B; assay: Inhibition of MAO-B in Sprague-Dawley rat brain mitochondrial suspension using kynuramine as substrate at 10 uM incubated for 5 mins prior to substrate addition measured for 5 mins by spectrophotometry; method in brief: as §1
# [4] = biological target: T1, Amine oxidase [flavin-containing] A; assay: Ratio of moclobemide IC50 to compound IC50 for Sprague-Dawley rat brain MAO-A
# [5] = biological target: T1, Amine oxidase [flavin-containing] A; assay: Inhibition of MAO-A in Sprague-Dawley rat brain mitochondrial suspension using kynuramine as substrate at 10 uM incubated for 5 mins prior to substrate addition measured for 5 mins by spectrophotometry
# Method in brief: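 Male Sprague-Dawley rat brain (200–250 g) crude mitochondrial fraction, 1 mg/mL, stored at −40 °C in isotonic phosphate/KCl buffer pH 7.4. Selective irreversible inhibitors clorgyline and (−)-L-deprenyl (250 nM each) used to separate isoform activities. Test compound preincubated 5 min, final DMSO 5% (v/v). Kynuramine 90 μM (KM) added, 4-hydroxyquinoline formation read at 314 nm for 5 min. […] Mean of 2–3 independent experiments.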
# [6] = biological target: T2, Amine oxidase [flavin-containing] B; assay: Inhibition of MAO-B in Sprague-Dawley rat brain mitochondrial suspension using kynuramine as substrate at 20 uM incubated for 5 mins prior to substrate addition measured for 5 mins by spectrophotometry; method in brief: as §1
Compound,IC50 [1],inhibition at 10 µM [3],further results
CNCc1cc(=O)oc2cc(OS(=O)(=O)c3cccc(Cl)c3)ccc12,5.3 µM,,IC50 [2]: 1.7 µM
CNC(=O)/C=C1/COc2cc(OS(=O)(=O)CCC(F)(F)F)ccc21,0.0091 µM,17%,
CNC(=O)/C=C1/COc2c1ccc(OS(=O)(=O)CCC(F)(F)F)c2C,0.011 µM,5%,
CNC(=O)Cc1coc2cc(OS(=O)(=O)c3cccc(Cl)c3)ccc12,0.409 µM,4%,
CCNC(=O)Cc1coc2cc(OS(=O)(=O)c3cccc(Cl)c3)ccc12,,0%,inhibition at 10 µM [5]: 31%
O=C1COc2cc(OS(=O)(=O)c3cccc(Cl)c3)ccc21,,0%,inhibition at 10 µM [5]: 17%
CNC(=O)Cc1coc2cc(OCc3cccc(Cl)c3)ccc12,3.1 µM,,IC50 [2]: 0.284 µM
CNC(=O)Cc1cc(=O)oc2cc(OS(=O)(=O)c3cccc(Cl)c3)ccc12,0.111 µM,,IC50 [2]: 8.3 µM
CNC(=O)c1cc(=O)oc2cc(OS(=O)(=O)c3cccc(Cl)c3)ccc12,,9%,inhibition at 10 µM [5]: 8%
NCc1cc(=O)oc2cc(OS(=O)(=O)c3cccc(Cl)c3)ccc12,0.997 µM,,IC50 [2]: 3.3 µM
CNC(=O)/C=C1/COc2c1ccc(OS(=O)(=O)c1ccccc1)c2C,0.0098 µM,5%,
CNC(=O)/C=C1/COc2c1ccc(OS(=O)(=O)c1ccc(C#N)cc1)c2C,0.015 µM,6%,
O=C(NCCN1CCOCC1)c1ccc(Cl)cc1 [MOCLOBEMIDE],,0%,

# More lines, main results first:
IC50 [1],inhibition at 10 µM [3],Compound,further results
0.029 µM,0%,CNC(=O)/C=C1/COc2cc(OS(=O)(=O)c3ccc(C(C)=O)cc3)ccc21,
0.011 µM,0%,CNC(=O)/C=C1/COc2cc(OS(=O)(=O)c3ccc(OC)cc3)ccc21,
0.007 µM,0%,CNC(=O)/C=C1/COc2c1ccc(OS(=O)(=O)c1ccc(OC)cc1)c2C,Ratio IC50 [4]: 1000
4.2 µM,0%,CCNC(=O)/C=C1/COc2cc(OS(=O)(=O)c3cccc(Cl)c3)ccc21,
,1%,CC(C)NC(=O)/C=C1/COc2cc(OS(=O)(=O)c3cccc(Cl)c3)ccc21,inhibition at 10 µM [5]: 14%
0.427 µM,,CNC(=O)/C=C1/COc2cc(OCc3cccc(Cl)c3)ccc21,IC50 [2]: 0.036 µM
0.034 µM,0%,CNC(=O)/C=C1/COc2cc(OS(=O)(=O)c3ccccc3)ccc21,
0.041 µM,0%,CNC(=O)/C=C1/COc2cc(OS(=O)(=O)c3cccc(Cl)c3)ccc21,
0.041 µM,,CNC(=O)/C=C1/COc2cc(OS(=O)(=O)c3cccc(F)c3)ccc21,inhibition at 20 µM [6]: 6%
0.019 µM,0%,CNC(=O)/C=C1/COc2cc(OS(=O)(=O)c3cccc(C#N)c3)ccc21,
0.012 µM,6%,CNC(=O)/C=C1/COc2cc(OS(=O)(=O)c3ccc(Cl)cc3)ccc21,
0.045 µM,,CNC(=O)/C=C1/COc2cc(OS(=O)(=O)c3ccc(C#N)cc3)ccc21,inhibition at 20 µM [6]: 10%
0.037 µM,13%,CNC(=O)/C=C1/COc2cc(OS(=O)(=O)c3ccc([N+](=O)[O-])cc3)ccc21,
0.019 µM,0%,CNC(=O)/C=C1/COc2cc(OS(=O)(=O)c3ccc(S(C)(=O)=O)cc3)ccc21,
0.016 µM,6%,CNC(=O)/C=C1/COc2cc(OS(=O)(=O)c3ccc(Cl)s3)ccc21,
0.024 µM,2%,CNC(=O)/C=C1/COc2c1ccc(OS(=O)(=O)c1cccc(Cl)c1)c2C,

# — ChEMBL document CHEMBL2321669, “Discovery, biological evaluation, and structure-activity and -selectivity relationships of 6'-substituted (E)-2-(benzofuran-3(2H)-ylidene)-N-methylacetamides, a novel class of potent and selective monoamine oxidase inhibitors” (J Med Chem, 2013)
